Assay results from ChEMBL document CHEMBL2311269, “Identification of benzofuran-3-yl(phenyl)methanones as novel SIRT1 inhibitors: binding mode, inhibitory mechanism and biological action” (Eur J Med Chem, 2013).
The source made the active and inactive calls. The rule behind the calls is not given here.

How the values were obtained:
[1] = molecular target: T1, NAD-dependent protein deacetylase sirtuin-1 (Homo sapiens, UniProt Q96EB6); assay: Inhibition of N-terminal His6-tagged SIRT1 coding region (156-664) (unknown origin) expressed in Escherichia coli BL21(DE3) using 31.25 uM ac-RHKKac-AMC and 750 uM NAD+ as substrate after 45 mins by fluorometric analysis
T1 sequence (Q96EB6 whole entry): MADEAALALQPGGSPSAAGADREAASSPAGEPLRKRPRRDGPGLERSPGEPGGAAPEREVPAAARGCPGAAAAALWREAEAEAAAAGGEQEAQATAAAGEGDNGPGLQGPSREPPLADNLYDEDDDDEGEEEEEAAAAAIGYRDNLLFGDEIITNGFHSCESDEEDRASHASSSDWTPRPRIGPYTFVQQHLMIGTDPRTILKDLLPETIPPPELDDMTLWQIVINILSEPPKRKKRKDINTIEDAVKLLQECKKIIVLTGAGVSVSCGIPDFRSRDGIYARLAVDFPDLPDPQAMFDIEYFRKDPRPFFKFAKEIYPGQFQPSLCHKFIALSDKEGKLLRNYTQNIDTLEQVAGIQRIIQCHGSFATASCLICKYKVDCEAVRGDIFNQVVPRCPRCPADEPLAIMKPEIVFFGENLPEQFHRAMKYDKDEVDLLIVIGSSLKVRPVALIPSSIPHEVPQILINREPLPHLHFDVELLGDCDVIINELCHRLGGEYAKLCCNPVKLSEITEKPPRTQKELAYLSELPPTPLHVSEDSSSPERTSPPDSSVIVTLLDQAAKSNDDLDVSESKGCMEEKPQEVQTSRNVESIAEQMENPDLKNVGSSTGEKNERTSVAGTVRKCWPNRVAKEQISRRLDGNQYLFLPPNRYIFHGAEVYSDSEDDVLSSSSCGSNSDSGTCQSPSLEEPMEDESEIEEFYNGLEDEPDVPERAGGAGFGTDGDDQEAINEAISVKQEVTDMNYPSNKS

[2] = molecular target: T2, NAD-dependent protein deacetylase sirtuin-1 (Homo sapiens, UniProt Q96EB6, I347A); assay: Inhibition of N-terminal His6-tagged SIRT1 I347A mutant (unknown origin) expressed in Escherichia coli BL21(DE3) using ac-RHKKac-AMC as substrate after 45 mins by fluorometric analysis
In short: (§1)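 Mutant SIRT1 enzyme levels were set to give the same deacetylase activity as wild type. The AMC-peptide/NAD+ fluorogenic assay ran in Tris pH 8.0 buffer for 45 min at room temperature, followed by nicotinamide stop, trypsin development and a 340/490 nm fluorescence read. IC50 was obtained by curve fitting.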

[3] = molecular target: T3, NAD-dependent protein deacetylase sirtuin-1 (Homo sapiens, UniProt Q96EB6, F312L); assay: Mixed type inhibition of N-terminal His6-tagged SIRT1 F312L mutant (unknown origin) expressed in Escherichia coli BL21(DE3) using NAD+ as substrate by Lineweaver-Burk plot analysis in presence of ac-RHKKac-AMC
In short: (§2)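 Velocities of each SIRT1 point mutant were measured at varied inhibitor concentrations with NAD+ varied and peptide present. Reciprocal velocities were plotted against 1/[NAD+], the slopes were replotted versus inhibitor concentration, and Ki was taken from the x-intercepts of these secondary plots.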

[4] = tested on: MCF7; assay: Effect on p53 protein level in human MCF7 cells at 1.2 to 100 uM after 6 hrs by Western blot analysis; format: functional, cell-based
In short: (§3)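 MCF-7 cells grown in DMEM with 10% fetal calf serum were treated with graded inhibitor concentrations. Lysate protein was run on a 9% gel, transferred to nitrocellulose, blocked 1 h at room temperature in 5% milk/TBST, and probed for acetyl-p53 and total p53.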

[5] = molecular target: T4, NAD-dependent protein deacetylase sirtuin-1 (Homo sapiens) (UniProt Q96EB6); assay: Noncompetitive inhibition of N-terminal His6-tagged SIRT1 coding region (156-664) (unknown origin) expressed in Escherichia coli BL21(DE3) using ac-RHKKac-AMC as substrate by Lineweaver-Burk plot analysis in presence of NAD+
T4 sequence (whole entry): T1 sequence (Q96EB6 whole entry)

[6] = molecular target: T4, NAD-dependent protein deacetylase sirtuin-1 (Homo sapiens); assay: Inhibition of N-terminal His6-tagged SIRT1 coding region (156-664) (unknown origin) expressed in Escherichia coli BL21(DE3) using 100 uM ac-RHKKac-AMC and 20 uM NAD+ as substrate after 45 mins by fluorometric analysis
[7] = molecular target: T5, NAD-dependent protein deacetylase sirtuin-1 (Homo sapiens, UniProt Q96EB6, F273L); assay: Inhibition of N-terminal His6-tagged SIRT1 F273L mutant (unknown origin) expressed in Escherichia coli BL21(DE3) using ac-RHKKac-AMC as substrate after 45 mins by fluorometric analysis; in short: as §1
[8] = molecular target: T4, NAD-dependent protein deacetylase sirtuin-1 (Homo sapiens); assay: Reversible inhibition of N-terminal His6-tagged SIRT1 coding region (156-664) (unknown origin) expressed in Escherichia coli BL21(DE3) using ac-RHKKac-AMC as substrate incubated at 10-fold IC50 for 30 mins followed by 100-fold dilution measured up to 40 mins by fluorometric analysis
In short: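 Enzyme was preincubated with inhibitor or DMSO at room temperature for 30 min, then rapidly diluted 100-fold into reaction buffer containing NAD+ and ac-RHKK(ac)-AMC. Deacetylated product was monitored over time, and the slope of the inhibitor curve was compared with the DMSO control.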

[9] = molecular target: T2, NAD-dependent protein deacetylase sirtuin-1; assay: Mixed type inhibition of N-terminal His6-tagged SIRT1 I347A mutant (unknown origin) expressed in Escherichia coli BL21(DE3) using NAD+ as substrate by Lineweaver-Burk plot analysis in presence of ac-RHKKac-AMC; in short: as §2
[10] = molecular target: T6, NAD-dependent protein deacetylase sirtuin-1 (Homo sapiens, UniProt Q96EB6, N346A); assay: Mixed type inhibition of N-terminal His6-tagged SIRT1 N346A mutant (unknown origin) expressed in Escherichia coli BL21(DE3) using NAD+ as substrate by Lineweaver-Burk plot analysis in presence of ac-RHKKac-AMC; in short: as §2
[11] = molecular target: T1, NAD-dependent protein deacetylase sirtuin-1; assay: Mixed-type inhibition of N-terminal His6-tagged SIRT1 coding region (156-664) (unknown origin) expressed in Escherichia coli BL21(DE3) using NAD+ as substrate by Lineweaver-Burk plot analysis in presence of ac-RHKKac-AMC
In short: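 With ac-RHKK(ac)-AMC held fixed, NAD+ was varied at several inhibitor concentrations. Fluorogenic deacetylation velocities were analysed by Lineweaver–Burk plots against NAD+ concentration.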

[12] = molecular target: T3, NAD-dependent protein deacetylase sirtuin-1; assay: Inhibition of N-terminal His6-tagged SIRT1 F312L mutant (unknown origin) expressed in Escherichia coli BL21(DE3) using ac-RHKKac-AMC as substrate after 45 mins by fluorometric analysis; in short: as §1
[13] = molecular target: T4, NAD-dependent protein deacetylase sirtuin-1 (Homo sapiens); assay: Inhibition of SIRT1-mediated p53 deacetylation in human MCF7 cells after 6 hrs by Western blot analysis; format: cell-based; in short: as §3
[14] = molecular target: T6, NAD-dependent protein deacetylase sirtuin-1; assay: Inhibition of N-terminal His6-tagged SIRT1 N346A mutant (unknown origin) expressed in Escherichia coli BL21(DE3) using ac-RHKKac-AMC as substrate after 45 mins by fluorometric analysis; in short: as §1
[15] = tested on: T7, NAD-dependent protein deacetylase sirtuin-3, mitochondrial (Homo sapiens), Q9NTG7 [L195F]; assay: Inhibition of N-terminal His6-tagged SIRT3 L195F mutant (unknown origin) expressed in Escherichia coli BL21(DE3) using ac-RHKKac-AMC as substrate at 50 to 100 uM after 45 mins by fluorometric analysis
T7 sequence (whole entry): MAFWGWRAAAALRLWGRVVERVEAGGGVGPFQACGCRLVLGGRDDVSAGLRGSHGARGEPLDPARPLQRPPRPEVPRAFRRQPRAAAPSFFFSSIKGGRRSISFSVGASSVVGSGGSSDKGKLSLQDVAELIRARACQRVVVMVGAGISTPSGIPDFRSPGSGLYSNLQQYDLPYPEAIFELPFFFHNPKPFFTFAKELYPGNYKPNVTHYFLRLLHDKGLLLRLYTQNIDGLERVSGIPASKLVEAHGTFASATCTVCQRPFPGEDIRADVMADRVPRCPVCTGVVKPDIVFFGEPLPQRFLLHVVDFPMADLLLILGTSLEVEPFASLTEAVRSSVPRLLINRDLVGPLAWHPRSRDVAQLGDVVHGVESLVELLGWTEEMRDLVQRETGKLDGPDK

[16] = molecular target: T5, NAD-dependent protein deacetylase sirtuin-1; assay: Mixed type inhibition of N-terminal His6-tagged SIRT1 F273L mutant (unknown origin) expressed in Escherichia coli BL21(DE3) using NAD+ as substrate by Lineweaver-Burk plot analysis in presence of ac-RHKKac-AMC; in short: as §2

T5 sequence (Q96EB6 2-747 F273L limits assumed): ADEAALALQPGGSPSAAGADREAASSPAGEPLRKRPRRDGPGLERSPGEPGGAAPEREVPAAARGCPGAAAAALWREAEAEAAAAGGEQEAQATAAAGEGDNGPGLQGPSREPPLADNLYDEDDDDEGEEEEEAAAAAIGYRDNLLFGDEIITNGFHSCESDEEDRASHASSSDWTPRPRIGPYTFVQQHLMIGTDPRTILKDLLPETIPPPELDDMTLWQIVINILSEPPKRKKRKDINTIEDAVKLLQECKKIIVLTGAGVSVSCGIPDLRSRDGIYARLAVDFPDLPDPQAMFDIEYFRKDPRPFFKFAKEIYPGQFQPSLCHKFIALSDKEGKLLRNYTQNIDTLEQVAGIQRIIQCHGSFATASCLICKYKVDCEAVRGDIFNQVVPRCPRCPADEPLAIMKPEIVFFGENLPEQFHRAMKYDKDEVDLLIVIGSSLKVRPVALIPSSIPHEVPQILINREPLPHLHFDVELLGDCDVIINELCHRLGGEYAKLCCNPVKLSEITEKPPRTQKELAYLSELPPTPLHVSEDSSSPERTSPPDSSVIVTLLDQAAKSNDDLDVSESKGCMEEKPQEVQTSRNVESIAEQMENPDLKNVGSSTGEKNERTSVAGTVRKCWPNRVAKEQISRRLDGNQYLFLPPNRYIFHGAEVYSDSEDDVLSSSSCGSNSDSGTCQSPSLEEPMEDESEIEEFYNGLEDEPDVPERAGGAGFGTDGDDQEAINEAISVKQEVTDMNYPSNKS
T3 sequence (Q96EB6 2-747 F312L limits assumed): as the sequence (Q96EB6 2-747 F273L limits assumed) above, with L272F, F311L counted along it
T2 sequence (Q96EB6 2-747 I347A limits assumed): as the sequence (Q96EB6 2-747 F273L limits assumed) above, with L272F, I346A counted along it
T6 sequence (Q96EB6 2-747 N346A limits assumed): as the sequence (Q96EB6 2-747 F273L limits assumed) above, with L272F, N345A counted along it

SMILES | IC50 [1] | further results
COc1ccc(O)c(C(=O)c2coc3ccc(O)cc23)c1 | 45.1 µM | –
Cc1ccc(C(=O)c2coc3c2cc(O)c2ccccc23)cc1 | > 300 µM | –
COc1ccc(OC)c(C(=O)c2coc3ccc(OC(C)=O)cc23)c1 | > 300 µM | –
O=C(c1ccc(Br)cc1)c1coc2ccc(O)cc12 | 240 µM | –
COc1cc2c(C(=O)c3ccc(Br)cc3)c(C)oc2c2ccccc12 | > 300 µM | –
Cc1oc2ccc(O)cc2c1C(=O)c1ccc(Br)cc1 | 243 µM | –
COc1ccc(OC)c(C(=O)c2coc3cc(Br)c(O)c(Br)c23)c1 | > 300 µM | –
Cc1cc2occ(C(=O)c3ccc(Cl)cc3)c2cc1O | 88 µM | –
COc1ccc(OC)c(C(=O)c2coc3ccc(O)cc23)c1 | > 300 µM | –
O=C(c1ccccc1)c1coc2ccc(O)c(CN3CCOCC3)c12 | > 300 µM | –
O=C(c1ccc(OCc2ccccc2)cc1)c1coc2cc(Br)c(O)c(Br)c12 | > 300 µM | –
COc1ccc(C(=O)c2coc3c2cc(O)c2ccccc23)cc1 | 256 µM | –
COc1ccc(O)cc1C(=O)c1coc2ccc(O)cc12 | 41.7 µM | –
COc1ccc(OC)c(C(=O)c2coc3ccc(O)c(CN4CCOCC4)c23)c1 | > 300 µM | –
O=C(c1ccccc1)c1coc2c1cc(O)c1ccccc12 | > 300 µM | –
O=C(c1ccc(Br)cc1)c1coc2c1cc(O)c1ccccc12 | 146 µM | –
O=C(c1ccccc1O)c1coc2ccc(O)cc12 | 71.4 µM | –
CC(=O)Oc1ccc2occ(C(=O)c3ccccc3)c2c1 | > 300 µM | –
O=C(c1ccccc1)c1coc2cc(Br)c(O)c(Br)c12 | 198 µM | –
O=C(c1cc(O)ccc1O)c1coc2ccc(O)cc12 | 2.8 µM | IC50 [2]: 421 µM; Ki [3]: 254 µM; Activity [4]: inactive; inhibition [5]: Active; inhibition [6]: Active; IC50 [7]: 491 µM; inhibition [8]: Active; Ki [9]: 174 µM; Ki [10]: 253 µM; Ki [11]: 0.8 µM; IC50 [12]: 550 µM; inhibition [13]: Dose-dependent effect; IC50 [14]: 283 µM; inhibition [15]: Active; Ki [16]: 219 µM
O=C(c1cccc(O)c1)c1coc2ccc(O)cc12 | 31.2 µM | –
